Measured values from PMC5814546 (Clinical Pharmacokinetics, 2017).

Key:
Assay type in all cases: in vivo, human
[1] = Urine drug recovery, renal clearance and estimate of oral bioavailability; details: for Mean Ae / CLr: Cohort D, 24-h urine; for CLr: mean ± SD
Method in brief: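 Cohort D: 265 mg immediate-release tablet in the fed state (meal 30 min pre-dose), once on day 1, twice daily days 2–6, once on day 7. Urine was collected over 24 h on days 1 and 7 and assayed by LC-MS (LLOQ 30 ng/mL ALZ-801, 100 ng/mL tramiprosate). Renal clearance was calculated as Ae divided by plasma AUC24.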

[2] = Phase I multiple ascending dose study of ALZ-801 capsule and tablet; details: plasma; for AUC24: mean ± SD
[3] = Phase I single ascending dose study of ALZ-801 loose-filled capsule; details: plasma, ALZ-801 capsule 172 and 300 mg doses
Method in brief: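 Single fasted oral loose-filled capsules; 172 mg in 36 healthy subjects over 50 y (parallel, randomized 1:1:1), 300 mg in 15 subjects over 50 y. Plasma sampled over 48 h into K3 EDTA on ice, spun 2000g 10 min 4 °C, stored at or below −20 °C. LC-MS assay; non-compartmental analysis; Tmax as median (range).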

O=C(O)CCS(=O)(=O)O [NRM5074]
Mean Ae ([1]; Day 1, ALZ-801 tablet 265 mg): 70.8 mg | CLr ([1]; Day 1, ALZ-801 tablet 265 mg): 652 ± 161 mL/min | Mean Ae ([1]; Day 7, ALZ-801 tablet 265 mg): 188.7 mg | CLr ([1]; Day 7, ALZ-801 tablet 265 mg): 575 ± 218 mL/min | mean CLr (range) ([1]; across dosing cohorts and days, Study 2): 500 to 1570 mL/min | AUC24 ([2]; Day 1, fed, ALZ-801 tablet 265 mg (Cohort D)): 1.81 ± 0.348 µg·h/mL | AUC24 ([2]; Day 7, fed, ALZ-801 tablet 265 mg twice daily (Cohort D)): 5.47 ± 1.03 µg·h/mL | median T max ([2]; days 7 and 14, all dosing regimens): 5 h | T max range ([2]; single oral dose of ALZ-801, day 1): 2 to 16 h | median T max [3]: approximately 5 h
